From ChEMBL document CHEMBL3627653, “Synthesis and biological evaluation of spiro[cyclopropane-1,3'-indolin]-2'-ones as potential anticancer agents” (Bioorg Med Chem Lett, 2015)
Active and inactive are the calls of the source. The rule behind the calls is not given here.

Legend:
[1] = tested on: MCF7; experiment: Anticancer activity against human MCF7 cells; assay type: functional
Outline: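 Human MCF-7 breast cancer cells exposed to compound for 48 h. The IC50 (50% inhibitory concentration) is reported as the average of three individual experiments.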

[2] = tested on: DU-145; experiment: Reduction in mitochondrial membrane potential in human DU145 cells at 1.5 uM incubated for 48 hrs by JC1 dye staining based flow cytometry; assay type: functional, cell-based
Outline: (§1)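 After 48 h exposure at 1.5 or 3 μM, DU-145 cells were stained with JC-1 to track loss of mitochondrial membrane potential (ΔΨm) and read on a FACScan flow cytometer. Untreated control and nocodazole (1.5 μM) were run alongside.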

[3] = tested on: DU-145; experiment: Reduction in mitochondrial membrane potential in human DU145 cells assessed as cell level at Q1-upper right quadrant at 1.5 uM incubated for 48 hrs by JC1 dye staining based flow cytometry (reference value: 95.1%); assay type: functional; design: scale not given: the % may be the effect or the level left; outline: as §1
[4] = tested on: DU-145; experiment: Induction of apoptosis in human DU145 cells assessed as viable cells level at 1.5 uM incubated for 48 hrs by Annexin V-FITC and propidium iodide staining based flow cytometry (reference value: 87.88%); assay type: functional
[5] = tested on: DU-145; experiment: Induction of apoptosis in human DU145 cells assessed as late apoptotic cells level at 1.5 uM incubated for 48 hrs by Annexin V-FITC and propidium iodide staining based flow cytometry (reference value: 3.83%); assay type: functional
[6] = tested on: DU-145; experiment: Reduction in mitochondrial membrane potential in human DU145 cells assessed as cell level at Q1-lower right quadrant at 1.5 uM incubated for 48 hrs by JC1 dye staining based flow cytometry (reference value: 3.1%); assay type: functional; design: scale not given: the % may be the effect or the level left; outline: as §1
[7] = tested on: DU-145; experiment: Induction of cell cycle arrest in human DU145 cells assessed as accumulation at G0/G1 phase at 1.5 uM incubated for 48 hrs by propidium iodide staining based flow cytometry (reference value: 79.81%); assay type: functional
[8] = tested on: DU-145; experiment: Induction of apoptosis in human DU145 cells assessed as necrotic cells level at 1.5 uM incubated for 48 hrs by Annexin V-FITC and propidium iodide staining based flow cytometry (reference value: 3.56%); assay type: functional
[9] = tested on: DU-145; experiment: Induction of cell cycle arrest in human DU145 cells assessed as accumulation at subG1 phase at 1.5 uM incubated for 48 hrs by propidium iodide staining based flow cytometry (reference value: 9.12%); assay type: functional
[10] = tested on: DU-145; experiment: Induction of cell cycle arrest in human DU145 cells assessed as accumulation at G2/M phase at 1.5 uM incubated for 48 hrs by propidium iodide staining based flow cytometry (reference value: 6.51%); assay type: functional
[11] = tested on: DU-145; experiment: Induction of apoptosis in human DU145 cells assessed as early apoptotic cells level at 1.5 uM incubated for 48 hrs by Annexin V-FITC and propidium iodide staining based flow cytometry (reference value: 4.73%); assay type: functional
[12] = tested on: DU-145; experiment: Induction of cell cycle arrest in human DU145 cells assessed as accumulation at S phase at 1.5 uM incubated for 48 hrs by propidium iodide staining based flow cytometry (reference value: 1.74%); assay type: functional
[13] = tested on: DU-145; experiment: Reduction in mitochondrial membrane potential in human DU145 cells assessed as cell level at Q1-lower left quadrant at 1.5 uM incubated for 48 hrs by JC1 dye staining based flow cytometry (reference value: 0.1%); assay type: functional; design: scale not given: the % may be the effect or the level left; outline: as §1
[14] = tested on: DU-145; experiment: Reduction in mitochondrial membrane potential in human DU145 cells assessed as cell level at Q1-upper left quadrant at 1.5 uM incubated for 48 hrs by JC1 dye staining based flow cytometry (reference value: 1.6%); assay type: functional; design: scale not given: the % may be the effect or the level left; outline: as §1
[15] = tested on: DU-145; experiment: Reduction in mitochondrial membrane potential in human DU145 cells assessed as cell level at Q1-upper left quadrant at 3 uM incubated for 48 hrs by JC1 dye staining based flow cytometry (reference value: 1.6%); assay type: functional; design: scale not given: the % may be the effect or the level left; outline: as §1
[16] = tested on: MCF7; experiment: Anticancer activity against human MCF7 cells assessed as reduction in cell viability incubated for 48 hrs by MTT assay; assay type: functional, cell-based; settings: MCF7, 48 h
[17] = tested on: DU-145; experiment: Induction of cell cycle arrest in human DU145 cells assessed as accumulation at S phase at 3 uM incubated for 48 hrs by propidium iodide staining based flow cytometry (reference value: 1.74%); assay type: functional
[18] = tested on: DU-145; experiment: Induction of cell cycle arrest in human DU145 cells assessed as accumulation at G0/G1 phase at 3 uM incubated for 48 hrs by propidium iodide staining based flow cytometry (reference value: 79.81%); assay type: functional
[19] = tested on: DU-145; experiment: Reduction in mitochondrial membrane potential in human DU145 cells assessed as cell level at Q1-lower left quadrant at 3 uM incubated for 48 hrs by JC1 dye staining based flow cytometry (reference value: 0.1%); assay type: functional; design: scale not given: the % may be the effect or the level left; outline: as §1
[20] = tested on: DU-145; experiment: Induction of cell cycle arrest in human DU145 cells assessed as accumulation at G2/M phase at 3 uM incubated for 48 hrs by propidium iodide staining based flow cytometry (reference value: 6.51%); assay type: functional
[21] = tested on: HeLa; experiment: Anticancer activity against human HeLa cells assessed as reduction in cell viability incubated for 48 hrs by MTT assay; assay type: functional, cell-based
[22] = tested on: HT-29; experiment: Anticancer activity against human HT-29 cells assessed as reduction in cell viability incubated for 48 hrs by MTT assay; assay type: functional, cell-based; settings: HT-29, 48 h
[23] = tested on: DU-145; experiment: Reduction in mitochondrial membrane potential in human DU145 cells at 3 uM incubated for 48 hrs by JC1 dye staining based flow cytometry; assay type: functional, cell-based; outline: as §1
[24] = tested on: DU-145; experiment: Anticancer activity against human DU145 cells assessed as reduction in cell viability incubated for 48 hrs by MTT assay; assay type: functional, cell-based; settings: DU-145, 48 h
[25] = tested on: DU-145; experiment: Induction of apoptosis in human DU145 cells assessed as viable cells level at 3 uM incubated for 48 hrs by Annexin V-FITC and propidium iodide staining based flow cytometry (reference value: 87.88%); assay type: functional
[26] = tested on: DU-145; experiment: Induction of cell cycle arrest in human DU145 cells assessed as accumulation at subG1 phase at 3 uM incubated for 48 hrs by propidium iodide staining based flow cytometry (reference value: 9.12%); assay type: functional
[27] = tested on: DU-145; experiment: Reduction in mitochondrial membrane potential in human DU145 cells assessed as cell level at Q1-lower right quadrant at 3 uM incubated for 48 hrs by JC1 dye staining based flow cytometry (reference value: 3.1%); assay type: functional; design: scale not given: the % may be the effect or the level left; outline: as §1
[28] = tested on: HEK293; experiment: Cytotoxic activity against human HEK293 cells assessed as reduction in cell viability incubated for 48 hrs by MTT assay; assay type: cell-based; settings: HEK293, 48 h
[29] = tested on: DU-145; experiment: Induction of apoptosis in human DU145 cells assessed as increase in caspase-3 levels level at 1.5 and 3 uM incubated for 48 hrs by ELISA method; assay type: functional
Outline: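 Caspase-3 levels measured in DU-145 cells after 48 h treatment at 1.5 and 3 μM and expressed relative to untreated control. Data are mean ± SD of two experiments each run in triplicate; significance set at P < 0.005 versus control.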

[30] = tested on: DU-145; experiment: Reduction in mitochondrial membrane potential in human DU145 cells assessed as cell level at Q1-upper right quadrant at 3 uM incubated for 48 hrs by JC1 dye staining based flow cytometry (reference value: 95.1%); assay type: functional; design: scale not given: the % may be the effect or the level left; outline: as §1
[31] = tested on: A549; experiment: Anticancer activity against human A549 cells assessed as reduction in cell viability incubated for 48 hrs by MTT assay; assay type: functional, cell-based; settings: A549, 48 h
[32] = tested on: DU-145; experiment: Induction of apoptosis in human DU145 cells assessed as late apoptotic cells level at 3 uM incubated for 48 hrs by Annexin V-FITC and propidium iodide staining based flow cytometry (reference value: 3.83%); assay type: functional
[33] = tested on: DU-145; experiment: Induction of apoptosis in human DU145 cells assessed as necrotic cells level at 3 uM incubated for 48 hrs by Annexin V-FITC and propidium iodide staining based flow cytometry (reference value: 3.56%); assay type: functional
[34] = tested on: DU-145; experiment: Induction of apoptosis in human DU145 cells assessed as early apoptotic cells level at 3 uM incubated for 48 hrs by Annexin V-FITC and propidium iodide staining based flow cytometry (reference value: 4.73%); assay type: functional
[35] = tested on: DU-145; experiment: Anticancer activity against human DU145 cells; assay type: functional, cell-based

Work on CC(=O)N1C(=O)[C@]2(Sc3ncccc3C(=O)N2c2ccccc2)c2cc(Br)ccc21 yielded a GI50 [1] of 2.13 µM.
In the case of COC(=O)Nc1nc2cc(C(=O)c3cccs3)ccc2[nH]1 [NOCODAZOLE], the Activity [2] is reported as “Active”, the Activity [3] is reported as 87.5% and the Activity [4] is reported as 81.21%. It also gave an Activity [5] of 5.35%, an Activity [6] of 8.3% and an Activity [7] of 57.63%. The Activity [8] was 3.92%, the Activity [9] was 9.25% and the Activity [10] was 26.59%. It also gave an Activity [11] of 9.52%, an Activity [12] of 5.61% and an Activity [13] of 1.4%. For the same compound, the Activity [14] was 2.8%.
CCOC(=O)[C@H]1[C@H](C(=O)c2ccc(C)cc2)C12C(=O)Nc1ccc(Br)cc12 (relative stereo) was tested, and the Activity [15] was 2.1%, the IC50 [16] was 3.63 µM and the Activity [17] was 64.01%. For the same compound, the Activity [18] was 3.4%, the Activity [2] was “Active” and the Activity [3] was 88.1%. The Activity [4] was 2.74%, the Activity [19] was 1.8% and the Activity [20] was 3.16%. The IC50 [21] was 16.1 µM, the IC50 [22] was 1.87 µM and the Activity [23] was “Active”. For the same compound, the Activity [5] was 66.31%, the IC50 [24] was 1.86 µM and the Activity [6] was 7.5%. For the same compound, the Activity [25] was 17%, the Activity [7] was 1.35% and the Activity [8] was 3.41%. It also gave an Activity [26] of 85.57%, an Activity [9] of 8.8% and an Activity [27] of 12%. For the same compound, the Activity [10] was 2.1%, the IC50 [28] was 79.4 µM and the “fold change (FC)” value [29] was 2. The Activity [11] was 57.28%, the Activity [30] was 84.1% and the Activity [12] was 26.17%. The IC50 [31] was 4.56 µM, the Activity [32] was 18.78% and the Activity [33] was 11.5%. The Activity [34] was 22.98%, the Activity [13] was 1.1% and the Activity [14] was 3.1%.
Work on CCOC(=O)[C@H]1[C@H](C(=O)c2ccccc2)C12C(=O)Nc1ccccc12 (relative stereo) yielded an Activity [15] of 2.2%, an IC50 [16] of 3.98 µM and an Activity [17] of 70.57%. For the same compound, the Activity [18] was 4.03%, the Activity [2] was “Active” and the Activity [3] was 89.7%. For the same compound, the Activity [4] was 4.19%, the Activity [19] was 1.6% and the Activity [20] was 8.93%. The IC50 [21] was 7.5 µM, the IC50 [22] was 3.89 µM and the Activity [23] was “Active”. The Activity [5] was 78.52%, the IC50 [24] was 2.08 µM and the Activity [6] was 6.6%. It also gave an Activity [25] of 17.66%, an Activity [7] of 2.11% and an Activity [8] of 0.62%. For the same compound, the Activity [26] was 84.93%, the Activity [9] was 7.77% and the Activity [27] was 11.1%. It also gave an Activity [10] of 2.27%, an IC50 [28] of 64.6 µM and an IC50 [35] of 2.08 µM. For the same compound, the “fold change (FC)” value [29] was 2, the Activity [11] was 56.01% and the Activity [30] was 85.1%. The Activity [12] was 16.58%, the IC50 [31] was 5.12 µM and the Activity [32] was 10.12%. For the same compound, the Activity [33] was 10.74%, the Activity [34] was 22.15% and the Activity [13] was 0.8%. The Activity [14] was 2.9%.
In the case of CN1O[C@@]2(C[C@@H]1c1ccccc1)C(=O)Nc1ccccc12, the GI50 [1] is reported as 2.6 µM.
